According to ChEMBL document CHEMBL1156233, “Synthesis and anti-HIV activity of alkylated quinoline 2,4-diols” (Bioorg Med Chem, 2010):

Legend:
[1] = Solubility of the compound; assay type: physicochemical
[2] = tested on: Human immunodeficiency virus 1; assay: Antiviral activity against Human immunodeficiency virus 1 NL4.3 infected human CEM cells expressing GFP at 14.98 uM measured up to 8 days postinfection by p24 antigen capture ELISA; assay type: functional; conditions: Human immunodeficiency virus 1, NL4.3, CCRF-CEM, 192 h
Outline: (§1)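 CD4+ T-lymphoblastoid CEM-GFP cells were infected with HIV-1 NL4-3 at MOI 0.05, following the lab's published protocol. Cells were then exposed to each compound at a concentration found non-cytotoxic by MTT and kept up to 8 days post infection. Virus was read out by p24 antigen-capture ELISA. IC50 is the concentration giving 50% protection of cells from virus (n = 3).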

[3] = tested on: Human immunodeficiency virus 1; assay: Antiviral activity against Human immunodeficiency virus 1 NL4.3 infected human CEM cells expressing GFP measured up to 8 days postinfection by p24 antigen capture ELISA; assay type: functional, organism-based; conditions: Human immunodeficiency virus 1, NL4.3, CCRF-CEM, 192 h; outline: as §1
[4] = Cytotoxicity against human CEM cells expressing GFP after 48 to 72 hrs by MTT assay; assay type: cell-based; conditions: CEM cells expressing GFP (CCRF-CEM)
Outline: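 MTT cell-viability kit used per the manufacturer's protocol. CEM-GFP cells were seeded at 2 × 10⁴ cells/well and given compound at a range of concentrations, with untreated wells as controls. Formazan was solubilized and read at 540 nm. CC50 is the concentration reducing cell proliferation by 50% (n = 3).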

[5] = tested on: Human immunodeficiency virus 1; assay: Antiviral activity against Human immunodeficiency virus 1 NL4.3 infected human CEM cells expressing GFP at 65.93 uM measured up to 8 days postinfection by p24 antigen capture ELISA; assay type: functional; conditions: Human immunodeficiency virus 1, NL4.3, CCRF-CEM, 192 h; outline: as §1
[6] = Therapeutic index, ratio of CC50 for human CEM cells expressing GFP to IC50 for Human immunodeficiency virus 1 NL4.3; assay type: cell-based, CCRF-CEM; conditions: read-out: Ratio CC50/IC50
[7] = tested on: Human immunodeficiency virus 1; assay: Antiviral activity against Human immunodeficiency virus 1 NL4.3 infected human CEM cells expressing GFP at 35.17 uM measured day 8 on post infection by p24 antigen capture ELISA; assay type: functional; conditions: Human immunodeficiency virus 1, NL4.3, CCRF-CEM, 192 h; outline: as §1
[8] = tested on: Human immunodeficiency virus 1; assay: Antiviral activity against Human immunodeficiency virus 1 NL4.3 infected human CEM cells expressing GFP at 12.30 uM measured up to 8 days postinfection by p24 antigen capture ELISA; assay type: functional; conditions: Human immunodeficiency virus 1, NL4.3, CCRF-CEM, 192 h; outline: as §1
[9] = tested on: Human immunodeficiency virus 1; assay: Antiviral activity against Human immunodeficiency virus 1 NL4.3 infected human CEM cells expressing GFP at 1.59 uM measured up to 8 days postinfection by p24 antigen capture ELISA; assay type: functional; conditions: Human immunodeficiency virus 1, NL4.3, CCRF-CEM, 192 h; outline: as §1
[10] = tested on: Human immunodeficiency virus 1; assay: Antiviral activity against Human immunodeficiency virus 1 NL4.3 infected human CEM cells expressing GFP at 24.48 uM measured up to 8 days postinfection by p24 antigen capture ELISA; assay type: functional; conditions: Human immunodeficiency virus 1, NL4.3, CCRF-CEM, 192 h; outline: as §1
[11] = tested on: Human immunodeficiency virus 1; assay: Antiviral activity against Human immunodeficiency virus 1 NL4.3 infected human CEM cells expressing GFP at 59.80 uM measured up to 8 days postinfection by p24 antigen capture ELISA; assay type: functional; conditions: Human immunodeficiency virus 1, NL4.3, CCRF-CEM, 192 h; outline: as §1
[12] = tested on: Human immunodeficiency virus 1; assay: Antiviral activity against Human immunodeficiency virus 1 NL4.3 infected human CEM cells expressing GFP at 23.36 uM measured up to 8 days postinfection by p24 antigen capture ELISA; assay type: functional; conditions: Human immunodeficiency virus 1, NL4.3, CCRF-CEM, 192 h; outline: as §1
[13] = tested on: Human immunodeficiency virus 1; assay: Antiviral activity against Human immunodeficiency virus 1 NL4.3 infected human CEM cells expressing GFP at 43.29 uM measured up to 8 days postinfection by p24 antigen capture ELISA; assay type: functional; conditions: Human immunodeficiency virus 1, NL4.3, CCRF-CEM, 192 h; outline: as §1
[14] = tested on: Human immunodeficiency virus 1; assay: Antiviral activity against Human immunodeficiency virus 1 NL4.3 infected human CEM cells expressing GFP at 31.12 uM measured up to 8 days postinfection by p24 antigen capture ELISA; assay type: functional; conditions: Human immunodeficiency virus 1, NL4.3, CCRF-CEM, 192 h; outline: as §1
[15] = tested on: Human immunodeficiency virus 1; assay: Antiviral activity against Human immunodeficiency virus 1 NL4.3 infected human CEM cells expressing GFP at […] uM measured up to 8 days postinfection by p24 antigen capture ELISA; assay type: functional; conditions: Human immunodeficiency virus 1, NL4.3, CCRF-CEM, 192 h
[16] = tested on: Human immunodeficiency virus 1; assay: Antiviral activity against Human immunodeficiency virus 1 NL4.3 infected human CEM cells expressing GFP at 4.98 uM measured up to 8 days postinfection by p24 antigen capture ELISA; assay type: functional; conditions: Human immunodeficiency virus 1, NL4.3, CCRF-CEM, 192 h
Outline: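 Human CD4+ T-cell line CEM-GFP infected with HIV-1 NL4.3 at MOI 0.05, then incubated with compound at a non-cytotoxic concentration (chosen from a prior MTT viability assay in CEM-GFP) for up to 8 days post-infection. Protection is read by p24 antigen capture ELISA, n = 3.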

[17] = tested on: Human immunodeficiency virus 1; assay: Antiviral activity against Human immunodeficiency virus 1 NL4.3 infected human CEM cells expressing GFP at 1.68 uM measured up to 8 days postinfection by p24 antigen capture ELISA; assay type: functional; conditions: Human immunodeficiency virus 1, NL4.3, CCRF-CEM, 192 h; outline: as §1
[18] = tested on: Human immunodeficiency virus 1; assay: Antiviral activity against Human immunodeficiency virus 1 NL4.3 infected human CEM cells expressing GFP at 22.30 uM measured up to 8 days postinfection by p24 antigen capture ELISA; assay type: functional; conditions: Human immunodeficiency virus 1, NL4.3, CCRF-CEM, 192 h; outline: as §1
[19] = tested on: Human immunodeficiency virus 1; assay: Antiviral activity against Human immunodeficiency virus 1 NL4.3 infected human CEM cells expressing GFP at 16.73 uM measured up to 8 days postinfection by p24 antigen capture ELISA; assay type: functional; conditions: Human immunodeficiency virus 1, NL4.3, CCRF-CEM, 192 h; outline: as §1
[20] = tested on: Human immunodeficiency virus 1; assay: Antiviral activity against Human immunodeficiency virus 1 NL4.3 infected human CEM cells expressing GFP at 20.20 uM measured up to 8 days postinfection by p24 antigen capture ELISA; assay type: functional; conditions: Human immunodeficiency virus 1, NL4.3, CCRF-CEM, 192 h; outline: as §1
[21] = tested on: Human immunodeficiency virus 1; assay: Antiviral activity against Human immunodeficiency virus 1 NL4.3 infected human CEM cells expressing GFP at 1.84 uM measured up to 8 days postinfection by p24 antigen capture ELISA; assay type: functional; conditions: Human immunodeficiency virus 1, NL4.3, CCRF-CEM, 192 h; outline: as §1
[22] = tested on: Human immunodeficiency virus 1; assay: Antiviral activity against Human immunodeficiency virus 1 NL4.3 infected human CEM cells expressing GFP at 30.56 uM measured up to 8 days postinfection by p24 antigen capture ELISA; assay type: functional; conditions: Human immunodeficiency virus 1, NL4.3, CCRF-CEM, 192 h; outline: as §1
[23] = tested on: Human immunodeficiency virus 1; assay: Antiviral activity against Human immunodeficiency virus 1 NL4.3 infected human CEM cells expressing GFP at 19.60 uM measured up to 8 days postinfection by p24 antigen capture ELISA; assay type: functional; conditions: Human immunodeficiency virus 1, NL4.3, CCRF-CEM, 192 h; outline: as §1
[24] = tested on: Human immunodeficiency virus 1; assay: Antiviral activity against Human immunodeficiency virus 1 NL4.3 infected human CEM cells expressing GFP at 18.58 uM measured up to 8 days postinfection by p24 antigen capture ELISA; assay type: functional; conditions: Human immunodeficiency virus 1, NL4.3, CCRF-CEM, 192 h; outline: as §1
[25] = tested on: Human immunodeficiency virus 1; assay: Antiviral activity against Human immunodeficiency virus 1 NL4.3 infected human CEM cells expressing GFP at 27.42 uM measured up to 8 days postinfection by p24 antigen capture ELISA; assay type: functional; conditions: Human immunodeficiency virus 1, NL4.3, CCRF-CEM, 192 h; outline: as §1
[26] = tested on: Human immunodeficiency virus 1; assay: Antiviral activity against Human immunodeficiency virus 1 NL4.3 infected human CEM cells expressing GFP at 8.41 uM measured up to 8 days postinfection by p24 antigen capture ELISA; assay type: functional; conditions: Human immunodeficiency virus 1, NL4.3, CCRF-CEM, 192 h; outline: as §1
[27] = tested on: Human immunodeficiency virus 1; assay: Antiviral activity against Human immunodeficiency virus 1 NL4.3 infected human CEM cells expressing GFP at 21.20 uM measured up to 8 days postinfection by p24 antigen capture ELISA; assay type: functional; conditions: Human immunodeficiency virus 1, NL4.3, CCRF-CEM, 192 h; outline: as §1
[28] = tested on: Human immunodeficiency virus 1; assay: Antiviral activity against Human immunodeficiency virus 1 NL4.3 infected human CEM cells expressing GFP at 23.51 uM measured up to 8 days postinfection by p24 antigen capture ELISA; assay type: functional; conditions: Human immunodeficiency virus 1, NL4.3, CCRF-CEM, 192 h; outline: as §1

Compound | IC50 [3] [µM] | CC50 [4] [µM] | selectivity ratio [6] | also measured
CCCCCCCCOc1cc(OCCCCCCCC)c2ccccc2n1 | – | – | – | solubility [1]: Insoluble
C#CCOc1cc(OCC=C(C)C)nc2ccccc12 | – | – | – | inhibition at 14.98 µM [2]: 2.56%
CCCCOc1c(CCCC)c(O)nc2ccccc12 | 34.4 | 192 | 5.56 | inhibition at 65.93 µM [5]: 81%
C#CCOc1cc(O)nc2ccccc12 | 19.3 | 103 | 5.3 | inhibition at 35.17 µM [7]: 65.1%
CC(C)=CCCC1(CCC=C(C)C)C(=O)Nc2ccccc2C1=O | 3.23 | 67.4 | 20.9 | inhibition at 12.3 µM [8]: 82%
CC(C)=CCCOc1cc(OCCC=C(C)C)c2ccccc2n1 | – | – | – | inhibition at 12.3 µM [8]: 32.7%
CC(C)=CCCOc1cc(OCCC(C)C)c2ccccc2n1 | – | – | – | inhibition at 1.59 µM [9]: 15%
CCCC1(CCC)C(=O)Nc2ccccc2C1=O | 16.7 | 113 | 6.78 | inhibition at 24.48 µM [10]: 74.7%
CC(C)CCOc1c(CCC(C)C)c(O)nc2ccccc12 | 34.9 | 160 | 4.59 | inhibition at 59.8 µM [11]: 88.6%
CC(C)CCOc1cc(OCc2ccccc2)nc2ccccc12 | – | – | – | inhibition at 23.36 µM [12]: 47%
CC(C)CCOc1cc(O)nc2ccccc12 | 3.89 | 115 | 29.5 | inhibition at 43.29 µM [13]: 76.7%
C=CCC1(CC=C)C(=O)Nc2ccccc2C1=O | – | – | – | inhibition at 31.12 µM [14]: 44.3%
CCCCC1(CCCC)C(=O)Nc2ccccc2C1=O | – | – | – | solubility [1]: Insoluble
CC(C)=CCCOc1c(CCC=C(C)C)c(O)nc2ccccc12 | 8.76 | 103 | 11.8 | inhibition at 23.07 µM [15]: 68.3%
Cc1cn([C@H]2C[C@H](N=[N+]=[N-])[C@@H](CO)O2)c(=O)[nH]c1=O [ZIDOVUDINE] | 1.04 | – | – | inhibition at 4.98 µM [16]: 89.8%
CC(C)=CCOc1cc(OCCC(C)C)c2ccccc2n1 | – | – | – | inhibition at 1.68 µM [17]: 31.2%
C=CCOc1cc(OCC=C(C)C)c2ccccc2n1 | – | – | – | inhibition at 22.3 µM [18]: 35%
C#CCOc1cc(OCC=C)nc2ccccc12 | – | – | – | inhibition at 16.73 µM [19]: 16.1%
CC(C)=CCOc1c(CC=C(C)C)c(O)nc2ccccc12 | 3.8 | 71.2 | 18.7 | inhibition at 20.2 µM [20]: 87.5%
C=CCOc1cc(OCCC(C)C)c2ccccc2n1 | – | – | – | inhibition at 1.84 µM [21]: 23%
CC(C)=CCOc1cc(O)nc2ccccc12 | 8.95 | 77.4 | 8.64 | inhibition at 30.56 µM [22]: 95.5%
C#CCOc1cc(OCCCC)nc2ccccc12 | – | – | – | inhibition at 19.6 µM [23]: 56.4%
C#CCOc1cc(OCCC(C)C)nc2ccccc12 | – | – | – | inhibition at 18.58 µM [24]: 56.4%
C#CCOc1c(CC#C)c(O)nc2ccccc12 | 11.6 | 147 | 12.7 | inhibition at 27.42 µM [25]: 92.4%
CC(C)Oc1c(C(C)C)c(O)nc2ccccc12 | – | – | – | solubility [1]: Insoluble
CC(C)=CCC1(CC=C(C)C)C(=O)Nc2ccccc2C1=O | 2.35 | 62.6 | 26.6 | inhibition at 8.41 µM [26]: 96%
C=CCOc1cc(OCCC=C(C)C)c2ccccc2n1 | – | – | – | inhibition at 21.2 µM [27]: 16%
C=CC(C)(C)C1(CC=C(C)C)C(=O)Nc2ccccc2C1=O (stereo not given) [BUCHAPINE] | 2.99 | 55.9 | 18.7 | inhibition at 23.51 µM [28]: 80.1%
